Experimental data published in the array DNA melting data of Ke et al. (doi:10.1101/2024.01.08.574731).

Tests used:
[1] = melting temperature; fluorescence melt of hairpins on a sequencing array, two-state fit, raised by 9.35 °C to match UV melts; settings: sodium 0.088 M
Summary of the method: (§1)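 Melting temperature and folding enthalpy were obtained by bootstrapped two-state fitting. Fits used Cy3 fluorescence of library hairpins with annealed Cy3 and quencher oligos on a sequenced MiSeq flow cell, imaged in 50 mM Na-HEPES pH 8.0, 25 mM NaCl in 2.5 °C steps up to 60 °C and normalised to pre-quench Cy3 and control constructs. Four replicates were combined by inverse-variance weighting, and fitted temperatures were raised by 9.35 °C to match UV melts.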

[2] = folding enthalpy; higher = less favourable; fluorescence melt of hairpins on a sequencing array, two-state fit; settings: sodium 0.088 M
Summary of the method: as §1

Sequence	Tm [1] [°C]	folding enthalpy [2] [kJ/mol]
GATCACCATGGTGATC ((((((....))))))	63.8	-183
GATCCGGAATCGGATC ((((((....))))))	62	-189
GGCGACGAAAGTCTAGCC ((((((....)))..)))	54.5	-120
GTTTCTGAAAAGAAAC ((((((....))))))	50.2	-155
GATCTACCGTTAGATC ((((((....))))))	37.8	-128
GATGGCGCGAAAGCGATC (((..(((....))))))	31.6	-46.2
GGTCCCCGAAAGGGCACC (((.(((....))).)))	49	-80.9
GTCGACGGAAACATCGAC (((((.(....).)))))	46.3	-167
GTTCGGGGAAACCCGAAC (((((((....)))))))	69	-166
GATCCCTGGCGGGATC ((((((....))))))	59.1	-156
GCTCTGCGAAAGCATGGC ((..(((....)))..))	40.1	-81.8
GATCTTTTCTAAGATC ((((((....))))))	45.2	-154
GGAAGCGAAAGCTAGTCC ((((((....)))..)))	25.8	-41.8
GCCACGCGAAAGCTAGGC (((..((....))..)))	52.1	-91.8
GTACTGCGAAAGCACTAC (((.(((....))).)))	28.8	-62
GGTACCGAAAGGTAAACC ((((((....)))..)))	40.5	-68
GGAGCGGGAAACCGCTTC (.(((((....))))).)	58.2	-69.2
GCTGTCGAAAGACCAAGC ((((((....)))..)))	38.9	-81.6
GATCATGTCAATGATC ((((((....))))))	56.9	-167
GTTCATCGAAAGATTAAC (((.(((....))).)))	32.6	-143
GATCGGAGGACCGATC ((((((....))))))	53.3	-130
GCATCGCGAAAGCGCTGC (((.(((....))).)))	56	-176
GTGGATGGAAACGTCTAC ((.((.(....).)).))	32.5	-82.7

Sequence	Tm [1] [°C]	folding enthalpy [2] [kJ/mol]
GATACCGCGAAAGCGATC (((..(((....))))))	23	-32
GCGGGGCGAAAGCCTAGC ((..(((....)))..))	64.2	-80.5
GATCTAGGACTAGATC ((((((....))))))	47.4	-166
GTGTACGAAAGTATTCAC ((((((....)))..)))	28.7	-49.2
GTTGTCGAAAGACCAAAC ((((((....)))..)))	26	-44.3
GAATTGCGAAAGCAGTTC (((.(((....))).)))	51.5	-127
GTAAAGCGAAAGCTCTAC (((.(((....))).)))	35	-60.7
GATTCACGAAAGTGATC (((.(((....))))))	42.3	-56.3
GGGTACACGAAAGTGCCC (((..(((....))))))	48	-88.8
CGCGGGCGGAAACGCGCG (((..(((....))))))	65.4	-62.5
GCAGCGGGAAACTGCTGC (((((.(....).)))))	66	-180
GCCTGGGGAAACTCAGGC (((((.(....).)))))	58.4	-151
GAAGTCGGAAACGACTTC (((((((....)))))))	66	-152
GCCTTTGGAAACAGAGGC ((((.((....)).))))	48.2	-130
GGCTTGGCGAAAGCCGCC (((..(((....))))))	68.8	-69.3
GTCAGGCGAAAGCCGGAC (((.(((....))).)))	69.1	-103
GCGCATGCGAAAGCACGC (((..(((....))))))	54.6	-57.5
GGATGAGGAAACTCACCC ((.((((....)))).))	39.6	-93.3
GGGTACGAAAGTAGCCC ((((((....))).)))	56.2	-110
GGCATACGAAAGTAGGCC (((.(((....))).)))	63.4	-197
GTGAGCCGAAAGGCCCAC (((.(((....))).)))	55.3	-97.5
GGATGCGGAAACGTGTCC (((..((....))..)))	48.4	-146
GCGCGGCGAAAGCCTGGC ((..(((....)))..))	47.9	-64

Sequence	Tm [1] [°C]	folding enthalpy [2] [kJ/mol]
GATCGAATGATCGATC ((((((....))))))	51.7	-82.2
GGATGGGAAACCATCC ((((((....))))))	59.2	-156
GTCCATCGAAAGATTGAC (((.(((....))).)))	39.7	-143
GATCGGTGAGCCGATC ((((((....))))))	60.8	-203
GGCTACGGAAACGCAGCC ((((.((....)).))))	52.6	-222
GTGGACGGAAACGTCTAC ((.((((....)))).))	52.2	-104
GCTCCCGAAAGGGTAAGC ((((((....)))..)))	46.2	-86.6
GGACAAACGAAAGTTTCC (((..(((....))))))	25.4	-41.4
GCCCCAGGAAACTGAGGC (((.(((....))).)))	47.5	-140
GATCCTGGTTAGGATC ((((((....))))))	51.9	-159
GCAGCGCGAAAGCGTCGC ((..(((....)))..))	57.1	-73.1
GCTAACCGAAAGGTAGC (((.(((....))))))	55.3	-133
GTGTTCGAAAGAACCAC ((((((....))).)))	43.5	-55.5
GATCTCCGTGAGATC ((((((...))))))	56.3	-151
GGGTGAGGAAACTCGTCC ((..(((....)))..))	34.3	-119
GATCCTAAGGAGGATC ((((((....))))))	49.3	-106
GATCCAATCTGGATC ((((((...))))))	51.8	-138
TGCAAGAAATTGCA (((((....)))))	39.7	-73.6
GTGACAGGAAACTATCAC ((((.((....)).))))	33.2	-81.3
GATCGCCCCGGCGATC ((((((....))))))	69.2	-138
GAATAGGGAAACCTGTTC (((.(((....))).)))	38.2	-128
GTTTCAGGAAACTGAAAC (((((((....)))))))	55.3	-188
GATCTACGTATAGATC ((((((....))))))	41.2	-141

Sequence	Tm [1] [°C]	folding enthalpy [2] [kJ/mol]
GCAGTGCGAAAGCCATGC (((..((....))..)))	51.1	-68.6
GCAGCCGAAAGGCGTGC ((((((....))).)))	65	-69.2
GTATCGGGAAACCGATGC (.(((((....))))).)	53.3	-93
GTATAAGGAAACTTATGC (.(((((....))))).)	31.6	-77.4
GACGTACGAAAGTAGGTC (((.(((....))).)))	52.6	-161
GCCTATGGAAACATAAGC ((.((((....)))).))	27.6	-65.3
GCCCACGAAAGTGAGGC ((((((....))).)))	64	-130
GATCGAGTGATCGATC ((((((....))))))	55.3	-168
GATCAATGCTTTGATC ((((((....))))))	47.5	-166
GGTGTTGGAAACAACATC (.(((((....))))).)	48.2	-102
GCTAGTGAAAACTAGC ((((((....))))))	56.9	-152
GTTTACGGAAACGTAAAC (((((((....)))))))	57.5	-172
GGTCGCCGAAAGGCACC (((.(((....))))))	55.3	-52.7
GCATAGCGAAAGCGGTGC (((..((....))..)))	63.6	-136
GCATCTTCGAAAGAATGC (((..(((....))))))	33.4	-97.1
GATCCAAAAATGGATC ((((((....))))))	42.9	-111
GATCCTTGTCAGGATC ((((((....))))))	50.1	-158
GTGTTATCGAAAGATCAC (((..(((....))))))	33.8	-115
GTTGCACGAAAGTGGAAC (((.(((....))).)))	56.6	-148
GGCATCGAAAGATCCGCC ((((((....)))..)))	49.3	-80.4
GCTTGCACGAAAGTGAGC (((..(((....))))))	44.4	-72.5
GATCAATAACTTGATC ((((((....))))))	39.4	-132
GGTATAGGAAACTATATC (.(((((....))))).)	31.2	-71.3
